Source: PubChem (several laboratories)
Shown are actives, neighbours in structure and some others; about 1% of the full set was active somewhere.
T cell HTS – T cell immune modulation candidate; 2C CD8+ T cell-vesicle binding, flow cytometry; active compounds read low; response (vesicle binding), % at 7 µM; 0.068% of 330,000 active; AID 2052;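 active = response, share of CD8 T cells binding vesicles, and their 90th percentile fluorescence all below set limits, cut at about 80% in these data, passing the limit was not always enough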;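 note: values below 100% mean blocked vesicle binding to the CD8+ T cells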
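Material: murine 2C transgenic CD8+ T lymphocytes / Also added: QL9-peptide-loaded Drosophila micro-vesicles bearing Ld, ICAM-1 and B7-1 / Schedule: binding step 1.5 h, 37 °C, antibody labelling 20 min, ice / Signal: flow cytometry, PE anti-B7-1 (FL2) versus Alexa647 anti-CD8 (FL8), PFA-fixed / Evaluation: percent CD8+ FL2 mean versus row control / Benchmarks: naked versus QL9-loaded vesicles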
XBP1 UPR activ – activators of adaptive arm of unfolded protein response (XBP1); CHO-XBP1 luciferase reporter, IRE1-XBP1 UPR activation, luminescence; percent of tunicamycin response, DMSO as zero; activation, % at 20 µM; 0.33% of 330,000 active; AID 463104;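 active = versus positive control, 20 µM dose yields 30% or more activation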;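 note: 100% = tunicamycin at 10 µg/mL and 0% = DMSO only wells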
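Material: CHO cell line with stable XBP1 luciferase reporter; schedule: 16-18 h cell attachment at 37 °C, then 6 h compound exposure; signal: glow luminescence from Steady-Glo reagent; medium: serum-containing F12 medium, 10% FBS; benchmarks: tunicamycin 10 µg/mL and vehicle-only wells; read-out: percent activation relative to tunicamycin reference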
Beta2AR agonist – agonists of human beta-2 adrenergic receptor inducing internalization | P07550 | Am2.2-beta2AR cells, FAP receptor internalization, flow cytometry | response, % (test concentration not listed) | 0.43% of 340,000 active;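 active = response above a set limit, near 3 SD of response in nonfluorescent compounds, cut at about 42% in these data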
Target sequence (P07550 whole entry, looked up): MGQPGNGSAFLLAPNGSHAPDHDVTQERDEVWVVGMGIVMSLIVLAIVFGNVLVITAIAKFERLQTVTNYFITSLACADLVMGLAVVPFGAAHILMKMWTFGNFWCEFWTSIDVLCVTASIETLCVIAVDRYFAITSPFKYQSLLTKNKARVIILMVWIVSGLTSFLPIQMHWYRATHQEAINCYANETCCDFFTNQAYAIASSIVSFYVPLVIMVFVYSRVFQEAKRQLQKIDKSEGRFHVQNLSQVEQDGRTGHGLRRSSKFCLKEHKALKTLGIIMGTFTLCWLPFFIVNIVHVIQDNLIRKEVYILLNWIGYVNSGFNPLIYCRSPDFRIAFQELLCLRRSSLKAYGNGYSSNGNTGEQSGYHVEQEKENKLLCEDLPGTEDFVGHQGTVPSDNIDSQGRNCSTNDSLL
CHOP UPR activ – apoptotic UPR (CHOP) activation. AID 449763. CHO-CHOP luciferase reporter, luminescence; percent of tunicamycin response over DMSO baseline. activation, % at 10 µM. 0.34% of 330,000 active;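 active = at 10 µM dose, activation of 40% or more, normalized to positive control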;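 note: 100% = tunicamycin at 10 µg/mL and 0% = DMSO alone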
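assay system = CHO CHOP reporter cells | amount = 500 CHO-CHOP cells per well | buffer or medium = F12 with 10% FBS | incubation = 16-18 h cell attachment, then 6 h compound exposure, 37 °C | detection = luminescence read with Steady-Glo | read-out = percent activation relative to tunicamycin control | controls = tunicamycin high control, DMSO low control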
B2AR ag CP1 – activates human beta-2 adrenergic receptor. 25% of 1,100 active. percent response (surface receptor), % at 10 µM. Am2.2-beta2AR cells, FAP surface receptor, flow cytometry; active compounds read low. shares compounds with Beta2AR agonist. AID 540358;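 active = surface receptor percent response at or below 58%, roughly 3 SD from nonfluorescent compounds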
FAP fluor counter – counter-screen for beta-2AR agonists: fluorescence in Am2.2 cells | shares compounds with Beta2AR agonist | FAP fluorogen flow cytometry, fluorescence counterscreen; active compounds read low | calls only at 10 µM | 1,100 tested, under 10 active | AID 588765;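 active = percent response below a set limit in fluorescence channel 1 and below 50% in channel 8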
Active calls of the source: *; i = inactive; nt = no result shown; + = active, no number.

SMILES	T cell HTS	XBP1 UPR activ	Beta2AR agonist	CHOP UPR activ	B2AR ag CP1	FAP fluor counter
Cc1ccc([N+](=O)[O-])cc1N=Nc1c(C)[nH]n(C(N)=S)c1=O	174.0	-3.9	2.6	1.0	nt	nt
COc1cc(NC(=O)c2cc3ccccc3cc2O)c(OC)cc1Cl	168.1	13.4	21.1	9.6	nt	nt
CCc1ccc(CN2CCC(Oc3ccc(C(=O)N4CCCCC4)cc3)CC2)cc1	506.6	-4.6	67.4*	0.2	40.0*	i
Fc1ccc(-c2nn(-c3ccccc3)cc2CNCc2ccccc2)cc1	273.1	-3.5	44.2*	1.3	91.0	i
Cc1ccc(Cl)cc1NC(=O)c1cc2ccccc2cc1O	477.4	1.9	43.6*	25.5	94.7	i
Cc1ccc(OCc2cc(C(=O)NC3CCc4ccccc43)no2)cn1 (stereo unspecified)	296.6	-8.6	-2.9	-0.5	121.9	i
c1ccc(CN2CCN(c3nc(NCc4ccco4)c4ccccc4n3)CC2)cc1	302.0	-0.3	9.2	0.3	101.6	i
CCN(CC)S(=O)(=O)c1cc(C(=O)Nc2cc(Cl)ccc2N2CCN(C)CC2)ccc1Cl	579.6	7.3	74.2*	1.6	20.1*	i
Cc1ccc2c(c1)C(=O)C(=O)N2CCCOc1ccccc1C	497.7	25.2	42.3*	4.0	91.3	i
CSc1ccc(S(=O)(=O)N2CCC(C(=O)NCC3CCCO3)CC2)cc1 (stereo unspecified)	324.3	5.2	155.2*	0.6	107.7	i
COc1ccc(CSCCNC(=S)Nc2ccccc2)cc1Cl	100.9	-1.8	4.1	-1.1	nt	nt
CCc1ccccc1NC(=O)C1C(c2ccccc2)C1(Cl)Cl (stereo unspecified)	436.7	-3.5	2.5	0.4	nt	nt
CCN1CCN(C(=O)c2ccc(CNS(=O)(=O)c3cccc(OC)c3)cc2)CC1	274.6	-2.3	-2.7	0.6	nt	nt
Cc1c(C)n(Cc2ccc(F)cc2)c2ccc(C(=O)N3CCN(c4ccccn4)CC3)cc12	570.1	-6.5	-3.2	3.2	nt	nt
CCn1c(COc2ccc(Cl)cc2)nnc1SCc1ccc(C#N)cc1	605.2	-4.7	44.1*	5.5	64.3	i
CC(=O)Oc1c(Br)cc(N(C(C)=O)S(=O)(=O)c2ccccc2)c2ccccc12	137.8	5.2	59.9*	7.1	107.4	i
Cc1ccc(NC(=O)CN2C(=O)NC(C)(C3CC3)C2=O)cc1S(=O)(=O)N1CCCCC1 (stereo unspecified)	447.8	0.2	0.8	-0.1	nt	nt
Cc1cc(NC(=O)CSc2ccc3nnc(CCNC(=O)c4ccccc4)n3n2)no1	236.6	-1.5	-6.8	1.3	nt	nt
O=C(CCCCCNc1nc(=S)[nH]c2ccccc12)NCCc1ccc(Cl)cc1	i	-2.1	54.6*	-0.2	109.5	i
O=C(CN1C(=O)c2cccnc2Oc2ccc(Cl)cc21)Nc1ccccc1F	465.8	-3.5	4.4	-0.4	nt	nt
O=C(Nc1ccc2oc(-c3ccncc3)nc2c1)c1ccc2c(c1)OCO2	134.4	5.8	14.9	3.2	100.6	i
Oc1ccccc1Nc1nc(NCC2CCCO2)c2ccccc2n1 (stereo unspecified)	306.1	3.2	47.5*	1.0	8.6*	+
O=C(/C=C/Nc1ccccc1)c1ccccc1	286.0	-12.0	4.5	-4.8	nt	nt
COc1ccc(CC(=O)Nc2nc(C)cs2)cc1S(=O)(=O)N1CCOCC1	i	-2.1	-1.5	-0.9	nt	nt
CNc1nc(SCC(=O)OC)nc(N2CCOCC2)n1	320.4	2.1	0.4	-0.3	nt	nt
SMILES	T cell HTS	XBP1 UPR activ	Beta2AR agonist	CHOP UPR activ	B2AR ag CP1	FAP fluor counter
CCCCOc1cccc(C(=O)Nc2ccc(NC(=O)c3cccs3)cc2)c1	295.2	1.0	79.5*	1.2	21.4*	i
C[C@@H](C(=O)NCC1CC1)[C@H]1C[C@]1(C)[C@H](NC(=O)OCc1ccccc1)c1ccccc1	643.7	-0.9	9.7	0.2	nt	nt
COc1ccc(N2CCN(C(=O)COC(=O)COc3cc(C)cc(C)c3)CC2)cc1	354.2	-3.6	1.2	0.8	nt	nt
COc1cccc2sc3ccc(C#CC4(N)CCCCC4)cc3c(=O)c12	556.3	12.3	25.7	4.2	nt	nt
O=C(Nc1ccc2c(c1)OCO2)c1cc(-c2cccc(O)c2)on1	85.2	-0.6	6.7	8.9	nt	nt
CC(=O)N1CCc2cc(C(=O)CN3CCN(c4cccc(Cl)c4)CC3)ccc21	361.4	-2.2	57.2*	-0.2	9.1*	i
O=C(c1ccc(Cl)cc1[N+](=O)[O-])N1CCc2ccccc2C1	388.0	-2.1	2.6	-0.5	nt	nt
COc1cc2nc(N3CCN(C(=O)c4ccco4)CC3)nc(N)c2cc1OC	198.5	-9.6	5.3	4.7	nt	nt
COc1cc2c(cc1OC)C1=NC(=O)CN1C(SCc1ccccc1)=N2	220.9	-0.7	-3.0	0.9	nt	nt
COc1cc(-c2noc(C)c2C#Cc2ccccn2)cc(OC)c1OC	545.4	9.0	-11.6	-0.5	nt	nt
c1ccc(Nc2nc(NCc3ccco3)c3ccccc3n2)cc1	170.9	20.8	18.2	17.8	80.4	i
CC(=O)Oc1ccccc1N(C(C)=O)S(=O)(=O)c1ccc2ccccc2c1	196.6	1.2	2.6	0.9	nt	nt
Cc1cccc(C(=O)O/N=C(\N)c2cccc([N+](=O)[O-])c2)c1	141.5	0.9	4.1	3.4	nt	nt
C=CCn1c(Sc2ncc([N+](=O)[O-])s2)n[nH]c1=O	120.8	-9.7	32.9	-9.0	nt	nt
CCC(C)NC(=O)C1(C)CCC(=O)N1CCc1ccc(OC)c(OC)c1 (stereo unspecified)	281.3	1.6	0.7	0.7	nt	nt
COCCNC(=O)c1c(N)n(CCCn2ccnc2)c2nc3ccccc3nc12	160.6	1.3	64.9*	-0.8	113.8	i
CCCCN(CCCC)c1nc(OC)nc(-n2nnc(C(C)=O)c2C)n1	164.0	-2.2	73.5*	-1.3	25.0*	i
Cc1ccc(S(=O)(=O)NC(C)(C)CN2CCC(Cc3ccccc3)CC2)cc1	0.0	-1.5	50.0*	1.6	106.9	i
CC(C)c1nc2oc3c(NCCO)ncnc3c2c2c1COC(C)(C)C2	210.8	3.9	4.8	-1.2	113.7	i
Cc1ccc(-n2c(C)cc(C(=O)CSc3nncs3)c2C)cc1	151.6	-5.8	4.3	-0.4	nt	nt
CCCOc1ccc(C(=O)Nc2ccc(NC(=O)c3cccs3)cc2)cc1	233.7	-8.5	-6.2	3.4	nt	nt
COc1cccc2sc3cc(C#CC4(O)CCCCC4)ccc3c(=O)c12	334.9	-2.6	50.2*	2.8	97.7	i
Cc1noc(C)c1S(=O)(=O)N1CCCC(C(=O)N2CCC(C)CC2)C1 (stereo unspecified)	377.7	-1.4	49.2*	-1.3	119.9	i
